Assay results published in the array DNA melting data of Ke et al. (doi:10.1101/2024.01.08.574731).

Columns and labels:
[1] = folding enthalpy; higher = less favourable; fluorescence melt of hairpins on a sequencing array, two-state fit; settings: sodium 0.088 M
Method in brief: (§1)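 Melting temperature and folding enthalpy were obtained by bootstrapped two-state fitting. Fits used Cy3 fluorescence of library hairpins with annealed Cy3 and quencher oligos on a sequenced MiSeq flow cell, imaged in 50 mM Na-HEPES pH 8.0, 25 mM NaCl in 2.5 °C steps up to 60 °C and normalised to pre-quench Cy3 and control constructs. Four replicates were combined by inverse-variance weighting, and fitted temperatures were raised by 9.35 °C to match UV melts.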

[2] = melting temperature; fluorescence melt of hairpins on a sequencing array, two-state fit, raised by 9.35 °C to match UV melts; settings: sodium 0.088 M
Method in brief: as §1

Row | Sequence | folding enthalpy [1] | Tm [2]
1 | GATCTGCGCCCAGATC ((((((....)))))) | -29.2 kcal/mol | 48.4 °C
2 | GATCTGCTACCAGATC ((((((....)))))) | -37.4 kcal/mol | 48.8 °C
3 | GATCTGCTCCCAGATC ((((((....)))))) | -37.1 kcal/mol | 47.9 °C
4 | GATCTGCTTTCAGATC ((((((....)))))) | -40.1 kcal/mol | 49.1 °C
5 | GATCTGGAGACAGATC ((((((....)))))) | -33.9 kcal/mol | 52 °C
6 | GATCTGGAGTCAGATC ((((((....)))))) | -48.3 kcal/mol | 48.1 °C
7 | GATCTGGATACAGATC ((((((....)))))) | -34 kcal/mol | 56.7 °C
8 | GATCTGGCAACAGATC ((((((....)))))) | -35 kcal/mol | 57.6 °C
9 | GATCTGGCGGCAGATC ((((((....)))))) | -53.2 kcal/mol | 53.3 °C
10 | GATCTGGCTACAGATC ((((((....)))))) | -42 kcal/mol | 59.4 °C
11 | GATCTGGGACAGATC ((((((...)))))) | -35.5 kcal/mol | 58.1 °C
12 | GATCTGGGCACAGATC ((((((....)))))) | -40 kcal/mol | 59.3 °C
13 | GATCTGGGGTCAGATC ((((((....)))))) | -34.5 kcal/mol | 48.7 °C
14 | GATCTGGGTTCAGATC ((((((....)))))) | -43.3 kcal/mol | 49.4 °C
15 | GATCTGGTATCAGATC ((((((....)))))) | -41.8 kcal/mol | 55.5 °C
16 | GATCTGGTGTCAGATC ((((((....)))))) | -35.2 kcal/mol | 49.8 °C
17 | GATCTGTAAACAGATC ((((((....)))))) | -39.5 kcal/mol | 50.3 °C
18 | GATCTGTAACCAGATC ((((((....)))))) | -29.3 kcal/mol | 46.8 °C
19 | GATCTGTACCAGATC ((((((...)))))) | -31.9 kcal/mol | 49.3 °C
20 | GATCTGTACGCAGATC ((((((....)))))) | -44.9 kcal/mol | 54.4 °C
21 | GATCTGTAGACAGATC ((((((....)))))) | -35.5 kcal/mol | 50.8 °C
22 | GATCTGTCAACAGATC ((((((....)))))) | -39.1 kcal/mol | 51.6 °C
23 | GATCTGTCGACAGATC ((((((....)))))) | -49.6 kcal/mol | 55.1 °C
24 | GATCTGTCGCAGATC ((((((...)))))) | -24.5 kcal/mol | 48.5 °C

Row | Sequence | folding enthalpy [1] | Tm [2]
25 | GATCTGTGCACAGATC ((((((....)))))) | -48.9 kcal/mol | 57.9 °C
26 | GATCTGTGCCCAGATC ((((((....)))))) | -30.6 kcal/mol | 49 °C
27 | GATCTGTGGTCAGATC ((((((....)))))) | -38.7 kcal/mol | 49.6 °C
28 | GATCTGTGTACAGATC ((((((....)))))) | -47.9 kcal/mol | 56 °C
29 | GATCTGTGTCCAGATC ((((((....)))))) | -31.8 kcal/mol | 49.2 °C
30 | GATCTGTTAACAGATC ((((((....)))))) | -39.8 kcal/mol | 54.7 °C
31 | GATCTGTTACAGATC ((((((...)))))) | -36.3 kcal/mol | 50.5 °C
32 | GATCTGTTCCAGATC ((((((...)))))) | -30.4 kcal/mol | 50.7 °C
33 | GATCTGTTTCAGATC ((((((...)))))) | -34.5 kcal/mol | 50.5 °C
34 | GATCTGTTTCCAGATC ((((((....)))))) | -34.9 kcal/mol | 49.3 °C
35 | GATCTTAAGCAAGATC ((((((....)))))) | -31.3 kcal/mol | 40.1 °C
36 | GATCTTAATCAAGATC ((((((....)))))) | -26.5 kcal/mol | 38.6 °C
37 | GATCTTACCCAAGATC ((((((....)))))) | -26.2 kcal/mol | 42.1 °C
38 | GATCTTACCGAAGATC ((((((....)))))) | -33 kcal/mol | 42.9 °C
39 | GATCTTAGAAAAGATC ((((((....)))))) | -21.6 kcal/mol | 36.4 °C
40 | GATCTTAGGCAAGATC ((((((....)))))) | -27.9 kcal/mol | 42.8 °C
41 | GATCTTAGTAAAGATC ((((((....)))))) | -30.3 kcal/mol | 43.1 °C
42 | GATCTTATCCAAGATC ((((((....)))))) | -31.6 kcal/mol | 42.6 °C
43 | GATCTTATCGAAGATC ((((((....)))))) | -20.8 kcal/mol | 38.7 °C
44 | GATCTTATTCAAGATC ((((((....)))))) | -31.7 kcal/mol | 43.5 °C
45 | GATCTTCAATAAGATC ((((((....)))))) | -30.6 kcal/mol | 39.8 °C
46 | GATCTTCAGAAGATC ((((((...)))))) | -35.9 kcal/mol | 40.3 °C
47 | GATCTTCATCAAGATC ((((((....)))))) | -29.9 kcal/mol | 40.3 °C
48 | GATCTTCCAGAAGATC ((((((....)))))) | -33.7 kcal/mol | 46 °C

Row | Sequence | folding enthalpy [1] | Tm [2]
49 | GATCTTCCCTAAGATC ((((((....)))))) | -31.1 kcal/mol | 43.3 °C
50 | GATCTTCGCGAAGATC ((((((....)))))) | -59 kcal/mol | 55.3 °C
51 | GATCTTCGGAAAGATC ((((((....)))))) | -29.1 kcal/mol | 38.9 °C
52 | GATCTTCGGCAAGATC ((((((....)))))) | -28.3 kcal/mol | 37.8 °C
53 | GATCTTCGTAAGATC ((((((...)))))) | -30.9 kcal/mol | 45.2 °C
54 | GATCTTCGTCAAGATC ((((((....)))))) | -33.5 kcal/mol | 40.7 °C
55 | GATCTTCGTGAAGATC ((((((....)))))) | -41 kcal/mol | 53.3 °C
56 | GATCTTCTAAAGATC ((((((...)))))) | -30.9 kcal/mol | 42.9 °C
57 | GATCTTCTGAAGATC ((((((...)))))) | -37 kcal/mol | 43.6 °C
58 | GATCTTGAAAAGATC ((((((...)))))) | -33.5 kcal/mol | 54.8 °C
59 | GATCTTGAAGAAGATC ((((((....)))))) | -25.9 kcal/mol | 44.3 °C
60 | GATCTTGAATAAGATC ((((((....)))))) | -31.9 kcal/mol | 49.3 °C
61 | GATCTTGATAAGATC ((((((...)))))) | -21.6 kcal/mol | 43.6 °C
62 | GATCTTGCAAAAGATC ((((((....)))))) | -37.5 kcal/mol | 53.5 °C
63 | GATCTTGCAAAGATC ((((((...)))))) | -41 kcal/mol | 55 °C
64 | GATCTTGCAGAAGATC ((((((....)))))) | -34.8 kcal/mol | 46.8 °C
65 | GATCTTGCCCAAGATC ((((((....)))))) | -45.9 kcal/mol | 48.9 °C
66 | GATCTTGCGCAAGATC ((((((....)))))) | -54.1 kcal/mol | 55.5 °C
67 | GATCTTGGAAACAAGACC (.(((((....))))).) | -17.4 kcal/mol | 35.2 °C
68 | GATCTTGGAAACAAGGTC ((.((((....)))).)) | -33.9 kcal/mol | 44.2 °C
69 | GATCTTGGAAACGAGATC (((((.(....).))))) | -36.7 kcal/mol | 44.2 °C
70 | GATCTTGGATAAGATC ((((((....)))))) | -30.6 kcal/mol | 49.4 °C
71 | GATCTTGGCAAAGATC ((((((....)))))) | -38.9 kcal/mol | 53.2 °C
72 | GATCTTGGCAAGATC ((((((...)))))) | -46.1 kcal/mol | 48.2 °C

Row | Sequence | folding enthalpy [1] | Tm [2]
73 | GATCTTGTAAAAGATC ((((((....)))))) | -41.1 kcal/mol | 52.8 °C
74 | GATCTTGTAGAAGATC ((((((....)))))) | -27.5 kcal/mol | 46.4 °C
75 | GATCTTGTCAAGATC ((((((...)))))) | -34.2 kcal/mol | 47.4 °C
76 | GATCTTGTCCAAGATC ((((((....)))))) | -34.2 kcal/mol | 50.1 °C
77 | GATCTTGTGTAAGATC ((((((....)))))) | -34.6 kcal/mol | 43.6 °C
78 | GATCTTGTTTAAGATC ((((((....)))))) | -32.1 kcal/mol | 45.8 °C
79 | GATCTTTAAAAAGATC ((((((....)))))) | -34.8 kcal/mol | 40.5 °C
80 | GATCTTTAGAAGATC ((((((...)))))) | -24.7 kcal/mol | 38.7 °C
81 | GATCTTTATAAGATC ((((((...)))))) | -33.3 kcal/mol | 44 °C
82 | GATCTTTATCAAGATC ((((((....)))))) | -29.4 kcal/mol | 39.3 °C
83 | GATCTTTCAAAAGATC ((((((....)))))) | -32.2 kcal/mol | 42.2 °C
84 | GATCTTTCCAAGATC ((((((...)))))) | -37.1 kcal/mol | 47.7 °C
85 | GATCTTTCCTAAGATC ((((((....)))))) | -34.2 kcal/mol | 45.1 °C
86 | GATCTTTCGAAGATC ((((((...)))))) | -28.7 kcal/mol | 40.7 °C
87 | GATCTTTCTAAAGATC ((((((....)))))) | -37.7 kcal/mol | 47.3 °C
88 | GATCTTTCTGAAGATC ((((((....)))))) | -36 kcal/mol | 45.2 °C
89 | GATCTTTGCAAAGATC ((((((....)))))) | -57.2 kcal/mol | 50.9 °C
90 | GATCTTTGCCAAGATC ((((((....)))))) | -29.7 kcal/mol | 42.5 °C
91 | GATCTTTGCGAAGATC ((((((....)))))) | -45.8 kcal/mol | 47.6 °C
92 | GATCTTTGCTAAGATC ((((((....)))))) | -35.8 kcal/mol | 46 °C
93 | GATCTTTTAAAAGATC ((((((....)))))) | -39.2 kcal/mol | 45.9 °C
94 | GATCTTTTAAAGATC ((((((...)))))) | -30.9 kcal/mol | 43.8 °C
95 | GATCTTTTACAAGATC ((((((....)))))) | -31.9 kcal/mol | 42.8 °C
96 | GATCTTTTAGAAGATC ((((((....)))))) | -41.8 kcal/mol | 44.4 °C
